Bioassay records as filed in PubChem.
An excerpt weighted towards active compounds, which were near 5% of everything screened.
T cruzi repl: T. cruzi replication inhibition; inhibition, % (concentration not given with the values); AID 1885; actives 1.4% (n = 300,000); T. cruzi beta-gal in NIH3T3, luminescence, 90 h;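 active means mean inhibition across valid replicates above about 55%, limit read from the data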;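 further: signal also drops with host cell toxicity which is not excluded here; 0% = plate median of DMSO wells and 100% = zero luminescence signal; higher percent means less beta-gal luminescence so fewer parasites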
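System – NIH/3T3 host cells with β-galactosidase reporter T. cruzi · Doses – single 50 nL compound addition per well in DMSO · Reagent – 5000 T. cruzi trypomastigotes/well · Medium – Low-serum DMEM with 2% FBS · Timing – ≥90 h infection period, 3 h prior cell attachment · Evaluation – parasite load inhibition, % · Technique – GalScreen luminescence, 60 min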
UPR CHOP act: apoptotic UPR (CHOP) activation | CHO-CHOP luciferase reporter, luminescence; percent of tunicamycin response over DMSO baseline | actives 0.34% (n = 330,000) | activation, % at 10 µM;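 active means at 10 µM dose, activation of 40% or more, normalized to positive control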;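 further: 100% = tunicamycin at 10 µg/mL and 0% = DMSO alone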
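System: CHO-CHOP luciferase reporter cell line; amount: 500 cells/well; buffer or medium: F12 medium containing 10% fetal bovine serum; incubation: 6 h compound exposure at 37 °C after overnight seeding; measured by: luciferase luminescence after 10 min with Steady-Glo reagent; evaluation: % reporter activation, DMSO baseline versus tunicamycin full activation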
Beta apoptosis: beta cell apoptosis inhibition | INS-1E cytokine-induced death, ATP luminescence, 48 h; percent of positive-control rescue, neutral wells zero | protection from apoptosis, % (no concentration beside the values) | actives 0.8% (n = 300,000) | AID 435005;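 active means Every replicate reaches about 75%, or at least half do and their mean reaches it too, limit read from the data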;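 further: 0% = cytokine-treated negative control wells and 100% = positive control rescue; higher means more ATP so stronger rescue from cytokine killing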
CSC inhib: cancer stem cell inhibition | cancer stem cell-like cells viability, luminescence | inhibition, % at 7.5 µM | actives 1.1% (n = 300,000); in the data active means inhibition above about 75%; tested in HMLE shEcad cells
XBP1 UPR activ: adaptive UPR (XBP1) activation | CHO-XBP1 luciferase reporter, IRE1-XBP1 UPR activation, luminescence; percent of tunicamycin response, DMSO as zero | activation, % at 20 µM | actives 0.33% (n = 330,000) | AID 463104;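 active means versus positive control, 20 µM dose yields 30% or more activation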;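 further: 100% = tunicamycin at 10 µg/mL and 0% = DMSO only wells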
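Material: IRE1-XBP1 luciferase reporter CHO line / Quantity: one thousand reporter cells per well / Buffer or medium: F12 with 10% serum / Compound: 20 µM single concentration, DMSO 1% / Times: 6 h treatment, 37 °C / Detection: Steady-Glo luciferase glow luminescence, 10 min after reagent addition / Benchmarks: tunicamycin high, DMSO low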
Mdm2 MdmX PPI: disrupts the human Mdm2-MdmX interaction. inhibition, % at 8 µM. actives 3% (n = 330,000). SaOS-2 split-luciferase Mdm2/MdmX complementation, luminescence. O15151+Q00987;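 active means inhibition of at least 50% at 8 µM in the primary screen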
The depositor's hits bear a star.

Screening Nc1c(C(=O)Nc2ccc(Cl)c(C(=O)O)c2)sc2nc3c(cc12)CCCC3 returned T cruzi repl -1, UPR CHOP act 2, Beta apoptosis -8, CSC inhib 5, XBP1 UPR activ -3 and Mdm2 MdmX PPI 22.
`COc1cc(CN2CCCC(CO)(Cc3cccc(Cl)c3)C2)cc2c1OCO2` (centres undefined) gave T cruzi repl 55*, UPR CHOP act -3, Beta apoptosis 15, CSC inhib 24, XBP1 UPR activ -3 and Mdm2 MdmX PPI 29.
CCN1CCN(c2ccc(S(=O)(=O)N3CCCCC3)cc2NC(=O)COc2ccc(Cl)c(C)c2)CC1 was read as T cruzi repl 39, UPR CHOP act 0, Beta apoptosis 8, CSC inhib -5, XBP1 UPR activ -1 and Mdm2 MdmX PPI 39.
Screening Cc1c(CCOC(=O)c2cc([N+](=O)[O-])cc([N+](=O)[O-])c2)sc[n+]1CC(=O)c1ccccc1 returned T cruzi repl 69*, UPR CHOP act 0, Beta apoptosis 7, CSC inhib -20, XBP1 UPR activ 0 and Mdm2 MdmX PPI 22.
For O=C(Nc1ccc(F)cc1)C1CCN(S(=O)(=O)c2cccs2)CC1 the results were T cruzi repl 8, UPR CHOP act 0, Beta apoptosis 4, CSC inhib -4, XBP1 UPR activ 3 and Mdm2 MdmX PPI 16.
`CC(Sc1ccccc1)C(=O)NN=C1CCCCCC1` (centres undefined) gave T cruzi repl -13, UPR CHOP act -1, Beta apoptosis -3, CSC inhib -9, XBP1 UPR activ -4 and Mdm2 MdmX PPI 6.
For O=C(Nc1ccc(Cl)cc1)N1CCCN(c2ccc(C(F)(F)F)cc2[N+](=O)[O-])CC1 the results were T cruzi repl 21, UPR CHOP act 1, Beta apoptosis -3, CSC inhib 83*, XBP1 UPR activ -3 and Mdm2 MdmX PPI 13.
Screening Cc1c(C(=O)N2CCN(S(=O)(=O)c3ccc(F)cc3)CC2)oc2ccccc12 returned T cruzi repl 56*, UPR CHOP act 2, Beta apoptosis 3, CSC inhib -13, XBP1 UPR activ 0 and Mdm2 MdmX PPI 18.
`Cc1cc(=O)[nH]c(N/N=C/c2ccc(-c3ccc(F)cc3)o2)n1` gave T cruzi repl -14, UPR CHOP act 4, Beta apoptosis 55, CSC inhib 75*, XBP1 UPR activ -4 and Mdm2 MdmX PPI -4.
For CCC(c1nnnn1CS(=O)(=O)c1ccc(C)cc1)N1CCN(c2nc3ccccc3s2)CC1 (centres undefined) the results were T cruzi repl 75*, UPR CHOP act 1, Beta apoptosis 25, CSC inhib 4, XBP1 UPR activ -8 and Mdm2 MdmX PPI 36.
Screening Cc1cnc(C(=O)Nc2cccc3cccnc23)cn1 returned T cruzi repl 66*.
CCn1c(SCC(=O)Nc2ccc(OC)cc2)nc2nc3c(cc2c1=O)CCCC3 was read as T cruzi repl 1, UPR CHOP act 1, Beta apoptosis 146*, CSC inhib 57, XBP1 UPR activ 0 and Mdm2 MdmX PPI 37.
`CCC(=O)N1CCc2cc(Br)cc(S(=O)(=O)N3CCC(C(=O)NC(C)C)CC3)c21` gave T cruzi repl 11, UPR CHOP act 1, Beta apoptosis -18, XBP1 UPR activ 0 and Mdm2 MdmX PPI 3.
For CCOC(=O)c1nnn(-c2nonc2-n2cccc2)c1-c1cccc([N+](=O)[O-])c1 the results were T cruzi repl 17, UPR CHOP act -2, Beta apoptosis -10, CSC inhib 1, XBP1 UPR activ -1 and Mdm2 MdmX PPI -23.
For Cc1ccc(C(CNS(=O)(=O)c2ccc([N+](=O)[O-])cc2)N2CCN(C)CC2)cc1 (centres undefined) the results were T cruzi repl 58*, UPR CHOP act 0, Beta apoptosis 2, CSC inhib 28, XBP1 UPR activ -2 and Mdm2 MdmX PPI 2.
`CCCCCCCNC(=O)c1cc(-c2ccncc2)nc2ccccc12` gave T cruzi repl 57*, UPR CHOP act 1, Beta apoptosis 3, CSC inhib 10, XBP1 UPR activ -5 and Mdm2 MdmX PPI -5.
CC1=C(n2nnc([N+](=O)[O-])n2)C(c2cccnc2)C(C#N)=C(N)O1 (centres undefined) was read as T cruzi repl 57*, UPR CHOP act 1, CSC inhib -2, XBP1 UPR activ -2 and Mdm2 MdmX PPI 4.
`Cc1[nH]c2ccccc2c1C(=O)C(=O)NCc1cccs1` gave T cruzi repl 8, UPR CHOP act 4, Beta apoptosis 1, CSC inhib -33, XBP1 UPR activ -3 and Mdm2 MdmX PPI 31.
Screening O=C(NCCc1c[nH]c2ccccc12)C(=O)c1c[nH]c2ccccc12 returned T cruzi repl 19, UPR CHOP act 0, CSC inhib 112*, XBP1 UPR activ -6 and Mdm2 MdmX PPI 33.
`Oc1ccc(/C=N/Nc2cc(N3CCCC3)nc(N3CCCC3)n2)cc1` gave T cruzi repl 53, UPR CHOP act 4, Beta apoptosis 5, CSC inhib 5, XBP1 UPR activ 25 and Mdm2 MdmX PPI 29.
Screening Cc1ccccc1C(=O)N1CCN(c2ccc(NC(=O)c3ccc4c(c3)OCO4)cc2)CC1 returned T cruzi repl 12, UPR CHOP act 0, Beta apoptosis 4, CSC inhib 77*, XBP1 UPR activ 1 and Mdm2 MdmX PPI 22.
Screening CCCc1cc(=O)n2[nH]c(NC(=O)c3ccco3)nc2n1 returned T cruzi repl -7, UPR CHOP act 0, Beta apoptosis 0, CSC inhib -10, XBP1 UPR activ -5 and Mdm2 MdmX PPI -13.
Cn1c(SCc2ccc([N+](=O)[O-])cc2)nnc1-c1ccncc1 was read as T cruzi repl -14, UPR CHOP act -1, Beta apoptosis 4, CSC inhib -5, XBP1 UPR activ -1 and Mdm2 MdmX PPI 19.
`CCc1ccc(-n2cc(-c3ccc(F)cc3)[n+]3c2SCCC3)cc1` gave T cruzi repl 56*, UPR CHOP act 0, Beta apoptosis 110*, CSC inhib -8, XBP1 UPR activ 1 and Mdm2 MdmX PPI 24.
CC1CN(S(=O)(=O)c2cccc(C(=O)NCCCn3ccnc3)c2)CC(C)O1 (centres undefined) was read as T cruzi repl -8, UPR CHOP act 1, Beta apoptosis -3, CSC inhib -12, XBP1 UPR activ 1 and Mdm2 MdmX PPI 5.
`Cc1ccc(-c2csc3ncn(CC(=O)NCC(c4ccco4)N4CCCC4)c(=O)c23)cc1` (centres undefined) gave UPR CHOP act 1, Beta apoptosis -1, CSC inhib -13, XBP1 UPR activ -3 and Mdm2 MdmX PPI 15.
`N=c1n(CCN2CCCCC2)c2ccccc2n1CC(=O)c1ccc(Cl)c(Cl)c1` gave T cruzi repl 30, UPR CHOP act 1, Beta apoptosis 39, CSC inhib 103*, XBP1 UPR activ -1 and Mdm2 MdmX PPI 42.
